# Measured values: ChEMBL document CHEMBL4513216, “Probing the Open Global Health Chemical Diversity Library for Multistage-Active Starting Points for Next-Generation Antimalarials” (ACS Infect Dis, 2020)
# Assay: Toxicity liver stage against HepG2, at 10uM
# Type: cell-based
# Parameters: test concentration 10 uM, cell line HepG2-A16-CD81EGFP
# Settings: human, HepG2-A16-CD81EGFP cells; read-out: INHIBITION
# How it was run: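 Uninfected HepG2-A16-CD81EGFP cells, 3 × 10^3 per well, 1536-well, plated on prespotted compound at 10 μM final, parasite-free screening media added to match infected plates; puromycin 10 μM positive, DMSO 0.5% negative; run in parallel with 48 h PbLuc assay at 37 °C, 5% CO2; viability by CellTiter-Glo luminescence, normalized to controls.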
row,SMILES,cytotoxicity at 10 µM [%]
1,O=C(CCc1ccccn1)N1CCSC2(CCCCC2)C1,0.547
2,Cc1cnc(C(=O)N2CCOCC2c2ccccc2)cn1 (centres undefined),-8.31
3,CCC(CO)NC(=O)Cc1ccc(NC(=O)CC2=CCCCC2)cc1 (centres undefined),0.571
4,CCn1cc(S(=O)(=O)N2CCC(C)Sc3ccccc32)cn1 (centres undefined),3.34
5,COc1ccccc1C(C)(C)NCc1ccco1,5.95
6,CCc1ccc(CN2Cc3nccn3CC(Cn3cncn3)C2)o1 (centres undefined),-137
7,Cc1cccc(N2CCc3ncnc(C4CC4)c3CC2)n1,-148
8,CCN1CCc2c(sc3c2C(=O)NC(C=Cc2ccco2)N3)C1 (centres undefined),-1.07
9,CCC(Nc1nc(C)nc2onc(C)c12)c1cccs1 (centres undefined),52.4
10,CC1CCCN(C(=O)c2cn(-c3ccc(C(F)(F)F)cn3)nn2)C1 (centres undefined),-51.3
11,Cc1cnn(CCNCc2csc(-c3ccc(C(N)=O)cc3)n2)c1,-7.75
12,c1cncc(CO[C@H]2CC[C@H]3[C@@H]2OCCN3C2CCOCC2)c1,-14.4
13,Cc1ncsc1C(=O)N1CCCC(c2cc(C(F)F)n3ncnc3n2)C1 (centres undefined),4.05
14,O=C(c1ccccc1)N1CCN(CC(O)c2ccc(F)cc2)CC1 (centres undefined),-8.24
15,CC(C)c1ccc(-c2nonc2N)cc1,-3.25
16,CCn1nc2c(cc1=O)CN(Cc1nc(-c3ccoc3)no1)CC2,4.9
17,Cc1cc(CNC2(c3ccc(Cl)cc3)CC2)no1,1.5
18,Cc1cc(NC(C)c2csc(C)n2)n2nc(C)c(C)c2n1 (centres undefined),5.32
19,CC(NCCCc1cnn(C)c1)c1ccc(Cl)s1 (centres undefined),5.29
20,COCCN1CCCC12CCCN(c1nncs1)C2 (centres undefined),9.79
21,Cc1nn(C)c(N(C)C)c1CNC1CCOc2c(Cl)cccc21 (centres undefined),-5.36
22,COC(=O)CC(c1cnn(C)c1)c1oc(C)cc(=O)c1O (centres undefined),21.9
23,O=C(CCc1cc2n(n1)CCCN(C(=O)c1cccnc1)C2)NC1CC1,-7.38

row,SMILES,cytotoxicity at 10 µM [%]
1,CCn1c(NCc2ccc(OC)cc2)nc2c(C)nn(C)c2c1=O,4.23
2,O=C(CCn1cccc1)N1CCc2[nH]nc(COc3ccccc3)c2C1,7.54
3,Cn1cc(-c2ncnc3c2CCN(C(=O)N2CCOCC2)CC3)cn1,-11.3
4,CC(O)CN1CCC(CNCc2ccccc2OC(F)(F)F)CC1 (centres undefined),-11.6
5,O=C(Nc1cnn(COc2ccc(F)cc2Cl)c1)C1CC1,-10.6
6,Cc1nc(C)n(CC2CCCCN2CCCS(C)(=O)=O)n1 (centres undefined),5.02
7,O=C(C[S+]([O-])Cc1ccc(F)cc1Cl)N1CCc2sccc2C1 (centres undefined),-2.22
8,Cc1nn(C)c(C)c1C1CCCN1CC(=O)Nc1nccs1 (centres undefined),-21.6
9,COc1ccccc1CNc1cnn(CC(F)F)c1,-5.41
10,Cc1cc(NC(=O)C(C)N2CCN(c3nccs3)CC2)on1 (centres undefined),-12.6
11,Cc1nc(CN2CCc3cc(C(=O)O)c(N(C)C)nc3CC2)cs1,3.42
12,CC(=O)N1CCC2(C1)C(=O)N(CC1CC1)c1ccccc12 (centres undefined),2.26
13,CCN1CCC2(CCC(=O)N2Cc2cccc(C)n2)CC1,5.08
14,O=C1CC(c2ccncc2)C2(CCN(CC3CC3)CC2)N1 (centres undefined),11.3
15,Cc1c(CC(=O)N2CCN(CC(F)(F)F)CC2)nnn1-c1ccccc1,-14.8
16,Cc1cc(N2CCC(Cc3cccnc3)C2)ncn1 (centres undefined),-2.15
17,Cc1ccc([C@@H]2CN(S(=O)(=O)N(C)C)C[C@H]2N(C)C)cc1,2.47
18,CC(=O)N1CCN(Cc2cccs2)CC2(CC(=O)N(C)C2)C1 (centres undefined),1.7
19,CNC(=O)c1cc(S(=O)(=O)C(C)C)cs1,5.08
20,Cc1cnn(CC2CCCN2C(=O)CCc2ccco2)c1 (centres undefined),-4.7
21,CCOC(=O)C(C)Nc1cccc(COCc2ccco2)c1 (centres undefined),2.1
22,O=C(CC1CCCO1)Nc1ccn(Cc2cccc3cccnc23)n1 (centres undefined),2.17
23,CC(C)CCC(=O)N1CCCC1c1nnc2n1CCCCC2 (centres undefined),-8.88

row,SMILES,cytotoxicity at 10 µM [%]
1,Cc1nc(CCNC(=O)C2CC(=O)N(C(C)C)C2)sc1C (centres undefined),-14
2,CS(=O)(=O)Nc1ccc2c(c1)NC(=O)CC2c1cnn2cccnc12 (centres undefined),-1.77
3,O=C1NCCN2CCN(Cc3ccc(Cl)c(Cl)c3)CC12 (centres undefined),-4.92
4,Cc1cc(C(=O)N2CCCC2)ccc1NCc1nc(CC(C)C)no1,-4.09
5,COc1ccc(NC(=O)NC(C)(C)c2noc(C)n2)cc1,-3.42
6,CC(C)Cc1cc(C(=O)NCC(O)CN2CCCCCC2)on1 (centres undefined),-1.53
7,Cc1cnn(C2CCCN(C(=O)c3ccc(N(C)C)nn3)C2)c1 (centres undefined),-5.36
8,Cn1cccc1C(=O)OCCNC(=O)c1ccccc1,14.7
9,Cc1cnn(CCNCC(O)c2cccc(Br)c2)c1 (centres undefined),1.66
10,CCc1nc2n(n1)CC(NCc1cn(C)nc1-c1cccnc1)CC2 (centres undefined),-5.95
11,CCC(C)CN(C)C(=O)NCc1ccccc1-n1cccn1 (centres undefined),8.75
12,CC(C)c1ncncc1C(=O)NCCN1CCCCCC1,5.15
13,Cc1cc(CNS(=O)(=O)CCCC#N)ccc1N(C)C,-5.18
14,CCC(C)(C)n1nnnc1C(c1cccs1)N1CCc2ccccc21 (centres undefined),8.67
15,COc1cccc(CN2CC(O)CN(S(C)(=O)=O)CC2=O)c1OC (centres undefined),-0.686
16,CN(C)CCNC(=O)c1cc(-c2cnc(N3CCCC3)nc2)cn1C,15.7
17,CCc1nc(CN2CCCC(NCc3nc(C)c(C)o3)C2)no1 (centres undefined),-12.1
18,COc1ncccc1CN1CCC2[C@H]1CCN2CCN(C)C (some centres undefined),2.77
19,Cc1nn(C)c2c(N3CCN(C(=O)c4ccccc4)CC3)ncnc12,10.9
20,O=C(c1cc(Cl)c[nH]1)N1CCCC(c2cc(C(F)(F)F)[nH]n2)C1 (centres undefined),18
21,O=C(NCC1CCN(Cc2ccsc2)CC1)NC1CC1,6.82
22,CCn1ncc2c1C(COC)CN(S(=O)(=O)C1CC1)C2 (centres undefined),11.1
23,COc1ccc(F)c(NCC(C)(C)S(C)(=O)=O)c1,-3.18

row,SMILES,cytotoxicity at 10 µM [%]
1,CNC(=O)c1cccc(CN2CCC(N(C)Cc3nnc(C)o3)C2)c1 (centres undefined),8.75
2,CC(C)C1CN(C(=O)c2ccc(C(N)=O)cc2)CCS1 (centres undefined),-4.03
3,CCc1ncc(C(=O)N2CCCCC2Cn2cccn2)s1 (centres undefined),-2.48
4,CCN1C[C@H]2C3(CCN(C(C)=O)CC3)CC[C@@]2(C(=O)N(C)C)C1,-104
5,CC(C)C1CN(c2ncccn2)CCC(=O)N1Cc1ccc(F)cc1 (centres undefined),1.76
6,COC(=O)c1cc2n(n1)CCCN(C(=O)Cc1c[nH]c3ccccc13)C2,2.61
7,CCC(=O)Nc1ccc(F)cc1OC,-26.1
8,CC(C)C(=O)N1CCC2(CC1)NC(=O)c1ccccc12,-0.787
9,CC1(C)CC(n2cc3nc(N4CCOCC4)[nH]cc-3c2=O)CC(C)(C)N1,-19.9
10,Cc1nnc(NCC(c2ccco2)N2CCCC2)c(C#N)c1C (centres undefined),-3.04
11,Cc1oc(-c2ccsc2)nc1CC(=O)NCC(=O)Nc1cn[nH]c1,-1.36
12,Cc1ncsc1C(=O)NCc1cccnc1N(C)CCc1ccccn1,-14.5
13,O=C(c1cscn1)N1CCC(Cc2cnc3[nH]ccc3c2)C1 (centres undefined),-26.5
14,CC1CCCCN1C(=O)CCc1nnc(-c2ccccc2)o1 (centres undefined),-4.65
15,COC(=O)c1c(Cl)c(C2CC2)nc2onc(C)c12,10.1
16,OCC1CCCN1c1cc(NCCNc2ccccn2)ncn1 (centres undefined),-20.1
17,CCC(OC)C(=O)N1CCC2(CC1)c1nc[nH]c1CCN2S(C)(=O)=O (centres undefined),-6.6
18,O=C(NCCNc1ncccn1)C1CCN(C(=O)N2CCCC2)CC1,-6.11
19,O=C(CCN1CCCCO1)NCCSc1cnn[nH]1,0.956
20,CC(NCc1cn(CCC(N)=O)c2ccccc12)c1nncn1C (centres undefined),0.78
21,Nc1nnc(SCc2cc(=O)n3c4c(sc3n2)CCCC4)s1,7.83
22,CN(C)c1ncccc1CNCc1ccc(N2CCOCC2)cc1,5.95
23,Cc1noc(C)c1CN1CCn2cc(CN3CCOCC3)nc2C1,4.71

row,SMILES,cytotoxicity at 10 µM [%]
1,Cc1nnc2n1CCN(C(=O)c1cc(C)n(-c3cccnc3)c1C)C2,-6.63
2,NC(=O)c1cn2cc(-c3ccccc3Cl)n(CC3CC3)c(=O)c2n1,-1.35
3,O=C(NC[C@H]1OC[C@@H](NC2CCC2)[C@@H]1O)Nc1ccccc1,-4.16
4,Cn1cnc2cc(C(=O)N3CCN(CCO)[C@@H]4CS(=O)(=O)C[C@@H]43)ccc21,2.74
5,Cc1cc(N2CCC(c3n[nH]c4nccnc34)C2)ncn1 (centres undefined),-22.7
6,Cc1n[nH]/c(=N\C(=O)c2c3c(nc4onc(C)c24)CCC3)s1,-1.88
7,CC(=O)NCCNC(=O)Nc1ccc(Br)cc1C(C)C,6.54
8,Cc1cc(C)nc(N2CCOC(c3cc(CCO)[nH]n3)C2)n1 (centres undefined),1.89
9,Cc1nn(Cn2ccc(C(=O)N3CCCCCC3)n2)c(C)c1Cl,0.781
10,O=C(c1ccncc1)N1CCCC1c1nc(O)cc(-c2ccccn2)n1 (centres undefined),-9.08
11,CN(CC(=O)NC(Cc1ccccc1)C1CCCC1)S(C)(=O)=O (centres undefined),15.1
12,CC(C)c1nccn1C1CCCN(C(=O)c2nccnc2N)C1 (centres undefined),0.0264
13,Cc1n[nH]c(C)c1CNc1nc(-c2ccco2)nc2c1CCNCC2,-3.43
14,CCS(=O)(=O)N1CCOC(CCCc2ccccc2)C1 (centres undefined),-9.31
15,O=C(CC1CC1)N1C[C@@H](O)[C@H](N2CCN(c3ccccc3)CC2)C1,-0.38
16,Fc1cccc(-c2cccc(N3CCC(NC4CCCOC4)CC3)c2)c1 (centres undefined),12
17,Cc1cccc(-c2nc(C)nn2CC(=O)NC(C)C)c1,8.22
18,COCC(=O)N1CCOC(c2cccc(-c3cncnc3)n2)C1 (centres undefined),0.109
19,CN1CCCC1CCn1ccnc1-c1nc2ccccc2[nH]1 (centres undefined),5.47
20,Cc1nnc(N2CCN(C)C3(CCC(=O)N(CCO)CC3)C2)s1 (centres undefined),-9.2
21,COCCn1ccc2cc(NC(=O)COC)ccc21,0.82
22,COc1nn(C)c2c1CCCN(C(=O)c1cccn1C)C2,1.53
